This note sets out measurements from PubChem BioAssay.

The nature of test [1]: inhibitors of TNFa-induced NFkB p65 translocation, primary screen, imaging, HUVEC, MLSMR starter and 10KST1 sets (AID 438;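 active = inhibition above 20% together with a positive visual image hit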;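 also: compound added about 3h40 before a 20 min TNFalpha stimulation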;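 as to inhibition: signal is the nuclear over cytoplasmic p65 intensity ratio per well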). The following applies: HUVEC TNFa-induced p65 nuclear translocation; cell count: measured here: nuclei count (cytotoxicity indicator), at 2.08 µM; inhibition: at 2 µM, stronger effect = higher value, 0% TNFa-plus-vehicle, 100% no-TNFa wells.
Test [2] is described as follows: inhibitors of mutant huntingtin aggregation, primary screen, imaging, exon1htt(103Q)mCFP cells, high-content imaging (AID 483;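 active = visual image review flags a hit and inhibition of aggregation exceeds 20%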;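 also: compound exposure lasted 3 days before fixation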;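 as to nuclei count: percent of the per-plate median nuclei count of sample wells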). The following applies: exon1htt(103Q)mCFP cell line, aggregate imaging, at 2 µM; inhibition of aggregation: stronger effect = higher value; nuclei count: measured here: cell count, toxicity.
A short description of test [3]: inhibitors of E-selectin induction by TNFa, primary screen, imaging, HUVEC, immunofluorescence, MLSMR starter and 10KST1 sets (AID 487).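 As to inhibition: signal is fraction of cell area covered by stained E-selectin grains.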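 As to nuclei count: 100% = median nuclei count of all wells on the same plate.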 The following applies: HUVEC TNFalpha-induced E-selectin immunofluorescence imaging, at 2 µM; inhibition: stronger effect = higher value; nuclei count: measured here: cell number, toxicity.
Test [4] concerns the target Voltage-gated potassium channel subunit beta-2 (Rattus norvegicus) (UniProt P62483). Put plainly: KvBeta enzyme negative modulators, primary screen, biochemical, NADPH fluorescence (AID 622;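 active = fluorescence slope higher than the sample average by over 3 SD, cut at about -0.22 in these data, passing the limit was not always enough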;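 also: slope of raw intensity against log time taken from 70 to 1610 s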). The following applies: recombinant KvBeta, 4-cyanobenzaldehyde reduction, at 10 µM, stronger effect = higher value.
The target is the same in test [5]. Put plainly: KvBeta positive modulators, primary screen, biochemical, NADPH fluorescence (AID 623;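 active = NADPH fluorescence slope more negative than the mean of all samples by about 3 SD, 99.7% confidence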;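 also: fluorescence intensity change per second fitted from 20 to 320 s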). The following applies: Recombinant KvBeta, NADPH fluorescence decrease slope, 10 min; at 10 µM; stronger effect = lower value.
In test [6] the target is Muscarinic acetylcholine receptor M4 (Homo sapiens) (UniProt P08173). Put plainly: compounds altering M4/GIRK thallium flux, either direction, primary screen, M4 allosteric agonist project, cell-based, HEK293 M4/GIRK, BTC-AM (AID 625;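 active = fluorescence slope after compound addition differing from the mean of all tested samples at 99.7% confidence, mostly higher but some lower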;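 also: thallium influx through GIRK channels coupled to M4 in HEK293 cells with BTC-AM dye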). The following applies: at 10 µM, actives lie on both sides. A digest of the protocol: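 System: HEK293 cells with M4 receptor and GIRK channels | Incubation: Cells overnight at 37 °C, BTC-AM loading 1 h, reads 2 min total | Technique: Kinetic BTC-AM fluorescence sampled at 1 Hz, 10 s pre-addition baseline | Measure: Post-addition slope, 15–24 s, of baseline-normalized fluorescence | Control set: Carbachol positive, DMSO negative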

Test [7] in a line: inhibitors of Sendai virus-induced IRF3 signaling, primary screen, TLR/RLR signaling modifier project, cell-based, Sendai virus stimulus, luciferase, 10K MLSCN set (AID 602276;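 active = inhibition at or above 50% at 10 µM; inactive = inhibition below 50%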;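 also: firefly luciferase from ISG56 promoter only with Renilla not read in this screen; 0% = Sendai virus plus DMSO and 100% = medium plus DMSO without virus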). The following applies: HEK293 RL24 IRF3 luciferase reporter, at 10 µM, stronger effect = higher value.
A short description of test [8]: inhibitors of poly I:C-induced TLR3 signaling, primary screen, cell-based, poly I:C stimulus, luciferase, 10K MLSCN set (AID 602277;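 active = inhibition of the reporter signal at or above 50%; inactive = inhibition below 50%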). The following applies: HEK293-TLR3 RL24 IRF3 luciferase reporter, at 10 µM, stronger effect = higher value. In general terms: A reporter such as luciferase makes a cellular process visible.

Calls of active or inactive are those of the source.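 The calls were made as follows, unless noted: active = visually confirmed hit in the image check and inhibition above 20%; inconclusive = visually confirmed hit but inhibition not above 20%; inactive = no visual hit in the image check.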

In general, inhibition refers to the relative decrease from the control value, in per cent.

Chain of Muscarinic acetylcholine receptor M4 (Homo sapiens) (P08173 whole entry, looked up): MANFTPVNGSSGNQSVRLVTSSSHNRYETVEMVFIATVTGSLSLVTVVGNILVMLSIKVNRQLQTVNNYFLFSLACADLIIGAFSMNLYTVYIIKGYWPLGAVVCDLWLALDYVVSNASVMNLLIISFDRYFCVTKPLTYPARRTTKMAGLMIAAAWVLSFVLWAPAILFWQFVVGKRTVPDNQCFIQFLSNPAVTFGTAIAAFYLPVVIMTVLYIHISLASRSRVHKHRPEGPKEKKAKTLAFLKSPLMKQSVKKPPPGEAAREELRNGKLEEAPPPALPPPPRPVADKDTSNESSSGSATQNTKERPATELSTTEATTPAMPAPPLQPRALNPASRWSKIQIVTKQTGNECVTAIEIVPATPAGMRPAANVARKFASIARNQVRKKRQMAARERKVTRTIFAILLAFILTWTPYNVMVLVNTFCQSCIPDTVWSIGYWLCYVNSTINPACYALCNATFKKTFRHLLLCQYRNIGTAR
Chain of Voltage-gated potassium channel subunit beta-2 (Rattus norvegicus) (P62483 whole entry, looked up): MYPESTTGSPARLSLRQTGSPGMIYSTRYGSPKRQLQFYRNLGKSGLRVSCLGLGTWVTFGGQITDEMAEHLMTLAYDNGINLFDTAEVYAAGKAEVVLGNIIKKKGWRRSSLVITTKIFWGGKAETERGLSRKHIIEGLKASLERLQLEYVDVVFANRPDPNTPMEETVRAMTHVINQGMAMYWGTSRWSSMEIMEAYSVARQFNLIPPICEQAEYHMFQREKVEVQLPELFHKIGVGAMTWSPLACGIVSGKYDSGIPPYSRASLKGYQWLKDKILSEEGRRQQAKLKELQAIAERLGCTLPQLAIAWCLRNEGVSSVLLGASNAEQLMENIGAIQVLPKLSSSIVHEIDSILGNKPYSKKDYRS

Consider `O=C(CCn1nc(-c2ccccc2)ccc1=O)N1CCCC1`, for which the cell count in test [1] was found to be 349. For the same compound, the inhibition in test [1] was 2.1% (inactive); in test [3], -8.9% (inactive); in test [7], 6.69% (inactive); in test [8], 2.22% (inactive). The inhibition of aggregation in test [2] was -17% (inactive). The nuclei count worked out at 95.9% in test [2] and 106% in test [3]. Besides, the fluorescence slope in test [4] is -0.577 (inactive); in test [6] it was 0.00645 (inactive). Besides, the NADPH fluorescence slope in test [5] was -2e-05 (inactive).

Take `COc1ccccc1OC(=O)c1ccc2nsnc2c1`: in test [1], the cell count worked out at 623. For the same compound, the inhibition in test [1] is -11.4% (inactive); in test [3] it was -75.4% (inactive); in test [7] it was 9.79% (inactive); in test [8], 99.7% (active). Moreover, the inhibition of aggregation in test [2] is 25% (inactive). Besides, the figures for the nuclei count in test [2] and in test [3] were 87.8% and 103%, respectively. Further, the fluorescence slope is -0.585 (inactive) in test [4] and 0.00471 (inactive) in test [6]. In addition, the NADPH fluorescence slope in test [5] is -5.9e-05 (inactive).

For `CCOC(=O)/C=C(\C)Sc1cc(=O)oc2ccccc12`, the cell count in test [1] is 571. Also, the inhibition in test [1] is 18.4% (inactive); in test [3] it was -103% (inactive); in test [7], 25.8% (inactive); in test [8] it was 47.5% (inactive). For the same compound, the inhibition of aggregation in test [2] is -8.4% (inactive). Further, the nuclei count in test [2] is 93.3%; in test [3], 126%. Further, the fluorescence slope in test [4] is -0.549 (inactive); in test [6], 0.00418 (inactive). The NADPH fluorescence slope in test [5] is -6e-05 (inactive).

As for `CCOC(=O)C1=C(C)NC(SC(C)=O)=NC1c1ccc(OC(C)=O)c(OC)c1` (stereo not drawn), the cell count in test [1] was found to be 550. For the same compound, the inhibition in test [1] is 0% (inactive); in test [3], -10.1% (inactive); in test [7], 1.93% (inactive); in test [8], 1.43% (inactive). Moreover, the inhibition of aggregation in test [2] is 50% (active). In addition, the figures for the nuclei count in test [2] and in test [3] were 64.7% and 101%, respectively. The fluorescence slope in test [4] was -0.507 (inactive); in test [6] it was 0.0052 (inactive). Moreover, the NADPH fluorescence slope in test [5] is -0.000113 (inactive).

`Cc1ccc(C(=O)C2COC(=O)C2)cc1` (stereo not drawn): in test [1], the cell count is 333. Besides, the inhibition is 4.9% (inactive) in test [1], -31.2% (inactive) in test [3], 18.7% (inactive) in test [7] and 0.799% (inactive) in test [8]. Besides, the inhibition of aggregation in test [2] was -2.7% (inactive). For the same compound, the nuclei count in test [2] was 116%; in test [3], 103%. Besides, the values for the fluorescence slope in test [4] and in test [6] were -0.579 (inactive) and 0.00631 (inactive), respectively. The NADPH fluorescence slope in test [5] is -2.8e-05 (inactive).

As for `CCCn1c(N2CCN(CC(=O)NCc3cccs3)CC2)nc2ccccc21`, in test [1], the cell count came out at 451. For the same compound, the inhibition is -6.7% (inactive) in test [1], -81.5% (inactive) in test [3], 21.5% (inactive) in test [7] and 28.5% (inactive) in test [8]. For the same compound, in test [2], the inhibition of aggregation was 5.2% (inactive). The nuclei count is 110% in test [2] and 228% in test [3]. Further, the fluorescence slope in test [4] was -0.437 (inactive); in test [6] it was 0.00415 (inactive). Also, the NADPH fluorescence slope in test [5] was -3.1e-05 (inactive).

For `CN1CCCC(OC(=O)COc2ccc(Br)cc2)C1` (stereo not drawn), the cell count in test [1] was 430. For the same compound, the inhibition in test [1] is -3.5% (inactive); in test [3], -63.5% (inactive); in test [7] it was -9.52% (inactive); in test [8], -1.12% (inactive). For the same compound, in test [2], the inhibition of aggregation is 2.1% (inactive). The nuclei count in test [2] came to 97%; in test [3], 87.2%. Further, the fluorescence slope in test [4] was -0.489 (inactive); in test [6], 0.0054 (inactive). Further, the NADPH fluorescence slope in test [5] is 0.000124 (inactive).

`CCn1cc(/C=C(/C#N)S(=O)(=O)c2ccccc2)cn1`: the cell count in test [1] is 593. Also, the inhibition is -10.9% (inactive) in test [1], -61.5% (inactive) in test [3], -4.56% (inactive) in test [7] and -9.84% (inactive) in test [8]. For the same compound, the inhibition of aggregation in test [2] is 7% (inactive). For the same compound, the values for the nuclei count in test [2] and in test [3] were 75% and 99.9%, respectively. Besides, the values for the fluorescence slope in test [4] and in test [6] were -0.488 (inactive) and 0.00519 (inactive), respectively. The NADPH fluorescence slope in test [5] was -9.1e-05 (inactive).

In the case of `N/C(Cn1nnc(-c2ccccc2)n1)=N\O`, the cell count in test [1] turned out to be 707. Besides, the inhibition is 5.4% (inactive) in test [1], 12.5% (inactive) in test [3], -16.8% (inactive) in test [7] and 89.1% (active) in test [8]. Further, the inhibition of aggregation in test [2] was -14.8% (inactive). Further, the nuclei count in test [2] was determined as 108%; in test [3], 114%. Moreover, the fluorescence slope was -0.463 (inactive) in test [4] and 0.00645 (inactive) in test [6]. Further, in test [5], the NADPH fluorescence slope is 2.3e-05 (inactive).

On to `Cc1ccc2c(COn3nnc4ccc(S(=O)(=O)N(C)C)cc43)cc(=O)oc2c1C`, for which the cell count in test [1] was determined as 702. The inhibition was 5.3% (inactive) in test [1], 30.2% (inactive) in test [3], -1.62% (inactive) in test [7] and 10.1% (inactive) in test [8]. For the same compound, the inhibition of aggregation in test [2] was 16.4% (inactive). Further, the nuclei count in test [2] stood at 96.2%; in test [3] it was 94.7%. Besides, the figures for the fluorescence slope in test [4] and in test [6] were -0.543 (inactive) and 0.00895 (inactive), respectively. Also, the NADPH fluorescence slope in test [5] is -6.4e-05 (inactive).

As for `CCNC(=O)C1CC(=O)N(Cc2ccc3c(c2)OCO3)C(=Nc2ccc(OCC)cc2)S1` (stereo not drawn), the cell count in test [1] was determined as 577. Moreover, the inhibition is -3.7% (inactive) in test [1], -3.2% (inactive) in test [3], 17.9% (inactive) in test [7] and 21.2% (inactive) in test [8]. Also, the inhibition of aggregation in test [2] is 13.6% (inactive). Further, the nuclei count in test [2] came to 108%; in test [3], 119%. For the same compound, the fluorescence slope was -0.588 (inactive) in test [4] and 0.00371 (inactive) in test [6]. Further, the NADPH fluorescence slope in test [5] was 1.7e-05 (inactive).

In the case of `COc1cc(-c2nnc(SCC(=O)c3ccc(C)cc3)o2)cc(OC)c1OC`, in test [1], the cell count was 378. Further, the inhibition in test [1] was 1.7% (inactive); in test [3] it was 28.9% (inactive); in test [7] it was -8.63% (inactive); in test [8], -7.77% (inactive). Moreover, the inhibition of aggregation in test [2] was -8.1% (inactive). Moreover, the nuclei count worked out at 87.7% in test [2] and 83.6% in test [3]. In addition, the fluorescence slope was -0.607 (inactive) in test [4] and 0.00366 (inactive) in test [6]. Also, in test [5], the NADPH fluorescence slope is 2.5e-05 (inactive).

On to `Cn1c(Cc2csc(N)n2)nnc1SCC(=O)NC1CCCCC1`, for which, in test [1], the cell count turned out to be 662. Besides, the inhibition in test [1] is -3.3% (inactive); in test [3], 16.6% (inactive); in test [7], 4.63% (inactive); in test [8], -2.17% (inactive). Further, the inhibition of aggregation in test [2] is -15.2% (inactive). The nuclei count in test [2] is 101%; in test [3], 91%. For the same compound, the fluorescence slope was -0.479 (inactive) in test [4] and 0.00433 (inactive) in test [6]. Also, the NADPH fluorescence slope in test [5] was 1.7e-05 (inactive).
